Measurements as given in ChEMBL document CHEMBL5032501, “Total Synthesis and Antimalarial Activity of 2-(p-Hydroxybenzyl)-prodigiosins, Isoheptylprodigiosin, and Geometric Isomers of Tambjamine MYP1 Isolated from Marine Bacteria” (J Med Chem, 2021).
pIC50: −log10 of the molar value.

How the values were obtained:
[1] = system: Plasmodium falciparum; test: Antiplasmodial activity against asexual blood stage of multidrug-resistant Plasmodium falciparum Dd2 infected in human erythrocytes assessed as reduction in parasite growth incubated for 72 hrs by SYBR green 1 staining based assay; assay type: functional, organism-based; conditions: Dd2, Erythrocyte
Outline: (§1)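 P. falciparum grown in human erythrocytes at 2% hematocrit in RPMI 1640 with 0.5% Albumax II, hypoxanthine and gentamicin. Assay run at 0.2% parasitemia, 2% hematocrit, triplicate, 72 h at 37 °C under low oxygen. Starting range 2.5–2500 nM, adjusted as needed. SYBR Green I lysis buffer added for 1 h in the dark, fluorescence read at ex 497/em 520 nm. IC50 by nonlinear regression against drug-free controls.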

[2] = system: HepG2; test: Cytotoxicity against human HepG2 cells assessed as reduction in cell viability measured for 48 hrs by MTT assay; assay type: cell-based; conditions: HepG2, 48 h
[3] = system: Plasmodium falciparum; test: Antiplasmodial activity against asexual blood stage of multidrug-resistant Plasmodium falciparum 7G8 infected in human erythrocytes assessed as reduction in parasite growth incubated for 72 hrs by SYBR green 1 staining based assay; assay type: functional, organism-based; conditions: 7G8, Erythrocyte; outline: as §1
[4] = system: Plasmodium yoelii; test: Antimalarial activity against blood stage Plasmodium yoelii infected in CF1 mouse assessed as reduction in parasitemia at 25 mg/kg, po administered once daily for 4 days and measured on day 5 by Giemsa staining based microscopic analysis relative to control; assay type: functional; set-up: scale not given: the % may be the effect or the level left; conditions: time 4 day
Outline: (§2)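 Female CF1 mice, 7–8 weeks old, about 30 g, n = 4 per group. Infected iv with 2.5 × 104 P. yoelii (Kenya strain) parasitized erythrocytes from a donor mouse. Dosed orally in PEG-400, 5 or 25 mg/kg once daily for 4 days, starting the day after inoculation. Giemsa-stained tail-vein blood films read the day after the last dose, then weekly to day 28. Parasitemia taken relative to vehicle controls.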

[5] = system: Plasmodium falciparum; test: Antiplasmodial activity against asexual stage of chloroquine-sensitive Plasmodium falciparum D6 infected in human erythrocytes assessed as reduction in parasite growth incubated for 72 hrs by SYBR green 1 staining based assay; assay type: functional, organism-based; conditions: D6, Erythrocyte; outline: as §1
[6] = Therapeutic index, ratio of IC50 for cytotoxicity against human HepG2 cells to IC50 for antiplasmodial activity against asexual blood stage of chloroquine-sensitive Plasmodium falciparum D6 infected in human erythrocytes
[7] = Toxicity in CF-1 mouse infected with blood stage Plasmodium yoelii assessed as reduction in body weight at 5 to 25 mg/kg, po administered once daily for 4 days and measured for 28 days; assay type: organism-based; conditions: in vivo, 96 h, dose 5-25 mg/kg, time 4 day
Outline: (§3)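 CF1 mice infected with P. yoelii and given oral doses of 5 or 25 mg/kg in PEG-400 once daily for 4 days. Checked daily for mortality, morbidity and signs of toxicity. Body weight, grooming, posture and locomotion monitored over the study, to day 28. Compared with the vehicle control group.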

[8] = system: Plasmodium yoelii; test: Antimalarial activity against blood stage Plasmodium yoelii infected in CF1 mouse assessed as reduction in parasitemia administered orally once daily for 4 days and measured for 28 days by Giemsa staining based microscopic analysis; assay type: functional; conditions: po, 96 h, time 4 day
Outline: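 Female CF1 mice, 7–8 weeks old, about 30 g, n = 4 per group. Dosed orally in PEG-400, 5 or 25 mg/kg once daily for 4 days, starting the day after inoculation. Giemsa-stained tail-vein blood films read the day after the last dose, then weekly to day 28. Parasitemia taken relative to vehicle controls.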

[9] = Toxicity in CF-1 mouse infected with blood stage Plasmodium yoelii assessed as behavioral changes at 5 to 25 mg/kg, po administered once daily for 4 days and measured for 28 days; assay type: organism-based; conditions: in vivo, 96 h, dose 5-25 mg/kg, time 4 day; outline: as §3
[10] = system: Plasmodium falciparum; test: Antiplasmodial activity against asexual blood stage of multidrug-resistant Plasmodium falciparum TM90C2B infected in human erythrocytes assessed as reduction in parasite growth incubated for 72 hrs by SYBR green 1 staining based assay; assay type: functional, organism-based; conditions: Erythrocyte
[11] = system: Plasmodium yoelii; test: Antimalarial activity against blood stage Plasmodium yoelii infected in CF1 mouse assessed as reduction in parasitemia at 5 mg/kg, po administered once daily for 4 days and measured on day 5 by Giemsa staining based microscopic analysis relative to control; assay type: functional; set-up: scale not given: the % may be the effect or the level left; conditions: time 4 day; outline: as §2

Structure (SMILES) | pIC50 [1] | pIC50 [2] | pIC50 [3] | Activity [4] [%] | pIC50 [5] | selectivity ratio [6] | Activity [7] | ED50 [8] [mg/kg/day] | ED90 [8] [mg/kg/day] | Activity [9] | pIC50 [10] | Activity [11] [%]
CCCCCCCc1cc(/C=C2\N=C(c3ccc[nH]3)C=C2OC)[nH]c1C.Cl | 8.35 | 5.87 | 8.39 | 100 | 8.38 | 320 | Non-Toxic | 2.6 | 9.2 | Non-Toxic | 8.60 | 89
CCCCCCCc1cc(/C=C2\N=C(c3ccc(Cc4ccc(O)cc4)[nH]3)C=C2OC)[nH]c1C.Cl | 7.27 | 5.03 | 7.36 | 37 | 7.32 | 192 | Non-Toxic |  |  | Non-Toxic | 7.40 | 25
CCCCCc1cc(/C=C2\N=C(c3ccc[nH]3)C=C2OC)[nH]c1C.Cl | 8.14 | 5.97 | 8.04 | 100 | 8.10 | 134 | Non-Toxic | 3.7 | 17 | Non-Toxic | 8.06 | 63
COC1=CC(c2ccc[nH]2)=N/C1=C\c1cc(CCCCC(C)C)c(C)[nH]1.Cl | 8.68 | 5.83 | 8.68 | 100 | 8.39 | 363 | Non-Toxic | 2.7 | 5.9 | Non-Toxic | 8.59 | 65
CCCCCCc1cc(/C=C2\N=C(c3ccc[nH]3)C=C2OC)[nH]c1C.Cl | 8.47 | 5.62 | 8.44 | 100 | 8.23 | 410 | Non-Toxic | 1.5 | 4.8 | Non-Toxic | 8.34 | 70
C=CCCCCCCCCc1ccc(C2=N/C(=C\NCCC=C)C(OC)=C2)[nH]1.Cl | 8.19 | 5.80 |  | 42 | 8.05 | 180 | Non-Toxic |  |  | Non-Toxic | 8.59 | 0
CCCCc1cc(/C=C2\N=C(c3ccc(Cc4ccc(O)cc4)[nH]3)C=C2OC)[nH]c1C.Cl | 7.92 | 5.05 | 7.80 | 6 | 7.92 | 740 | Non-Toxic |  |  | Non-Toxic | 7.77 | 0
CCCCCCc1cc(/C=C2\N=C(c3ccc(Cc4ccc(O)cc4)[nH]3)C=C2OC)[nH]c1C.Cl | 7.96 | 5.00 | 7.89 | 9 | 8.05 | 1100 | Non-Toxic |  |  | Non-Toxic | 7.92 | 0
CCCCc1cc(/C=C2\N=C(c3ccc[nH]3)C=C2OC)[nH]c1C.Cl | 8.25 | 5.48 | 8.06 | 100 | 7.96 | 301 | Non-Toxic | 2.5 | 8.5 | Non-Toxic | 8.07 | 67
CCCCCc1cc(/C=C2\N=C(c3ccc(Cc4ccc(O)cc4)[nH]3)C=C2OC)[nH]c1C.Cl | 7.55 | 5.15 | 7.57 | 0 | 7.80 | 439 | Non-Toxic |  |  | Non-Toxic | 7.54 | 0
CCCCCc1cc(/C=C2\N=C(c3ccc(Cc4ccc(OC)cc4)[nH]3)C=C2OC)[nH]c1C.Cl | 8.49 | 5.58 | 8.25 | 100 | 8.62 | 1100 | Non-Toxic | 3.6 | 18 | Non-Toxic | 8.64 | 60
COC1=CC2=N/C1=C\NCC/C=C/CCCCCCCCc1ccc2[nH]1.Cl | 7.80 | 4.53 |  | 100 | 7.66 | 1340 | Non-Toxic | 15 | 16 | Non-Toxic | 7.89 | 0
O=C1C(O)=C([C@H]2CC[C@H](c3ccc(Cl)cc3)CC2)C(=O)c2ccccc21 [ATOVAQUONE] |  |  | 9.70 |  | 10.00 |  |  |  |  |  |  | 
CCN(CC)CCCC(C)Nc1ccnc2cc(Cl)ccc12 (stereo unspecified) [CHLOROQUINE] |  |  |  | 100 |  |  |  |  |  |  |  | 100
